In the library only some 2.3% were active in any assay of this set; here they are far more common.
C2C12 statin: protects C2C12 myotubes from simvastatin toxicity; ATP luminescence, 48 h; scaled: DMSO 0, geranylgeraniol control 100; rescue of ATP level, % at 7.49 µM; 0.78% of 330,000 active;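 active means mean ATP rescue above about 67%, or every replicate alone reaching that limit, limit read from the data, passing the limit was not always enough; inconclusive means no clear call, values can overlap the other calls; inactive means mean under the limit and some replicate under it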;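 further: myotubes were challenged with 10 µM simvastatin during compound exposure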
Cneo AK release: causes C. neoformans cell lysis; adenylate kinase release luminescence, 4 h; normalised: neutral wells 0, clomiphene wells 100; lysis activity, % at 15 µM; 0.2% of 360,000 active; AID 651654;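 active means mean lysis activity across replicates of at least 80%, whatever share of replicates individually reach that level; inactive means mean lysis activity below 80%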
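read-out = cell lysis signal | test system = log-phase Cryptococcus neoformans yeast cells | input = cells at 5 × 10^6 per mL | medium = fresh YPD growth medium | signal = luminescent adenylate kinase detection reagent | timing = 4 h at 37 °C static, read 1 h later | dosing = single dose | controls = Clomiphene as positive lysis control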
DENV2 CPE rescue: DENV2-induced cell death inhibition | DENV2-infected cells, cytopathic effect rescue, plate reader | CPE inhibition, % at 9.99 µM | 1.7% of 350,000 active | AID 651640; in the data active means CPE inhibition above about 20%, passing the limit was not always enough; inconclusive means no clear call, values can overlap the other calls; tested in BHK-21 cells;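 further: 0% = median of neutral control wells and 100% = median of positive control wells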
PDI inh: blocks human protein disulfide isomerase activity | AID 588391 | 0.052% of 350,000 active | inhibition, % at 10 µM | PDI insulin aggregation turbidity, A650, 90 min | P07237;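 active means mean inhibition across replicates of 30% or more, whatever share of single replicates reach that level; inconclusive means mean inhibition below 30% while every single replicate reaches 30%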
F508del corr: correctors of CFTR F508del function in bronchial epithelial cells. CFBE cells, YFP halide quenching; stimulated with forskolin plus potentiator P3; % fluorescence drop versus neutral controls. 0.36% of 350,000 active. activity (quench increase), % at 7.58 µM;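 active means mean added fluorescence quench of at least 8% versus neutral control, with both replicates also reaching 8%; inconclusive means only one of the mean or replicate conditions met; inactive means mean below 8% and not both replicates reaching 8%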;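 further: cells transiently co-express mutant CFTR-F508del with the halide-sensitive YFP; corrector assay measuring rescue of mutant channel to the surface after 24 h compound exposure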
ERp5 inh: ERp5 (human) disulfide isomerase inhibition; ERp5 insulin aggregation, absorbance 650 nm, 90 min; 0.05% of 350,000 active; Q15084; inhibition, % at 9.99 µM;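 active means mean replicate inhibition above about 25%, with every replicate also reaching it, limit read from the data, passing the limit was not always enough; inconclusive means only one of those two criteria met; inactive means neither criterion met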
Target sequence (Q15084 whole entry, looked up): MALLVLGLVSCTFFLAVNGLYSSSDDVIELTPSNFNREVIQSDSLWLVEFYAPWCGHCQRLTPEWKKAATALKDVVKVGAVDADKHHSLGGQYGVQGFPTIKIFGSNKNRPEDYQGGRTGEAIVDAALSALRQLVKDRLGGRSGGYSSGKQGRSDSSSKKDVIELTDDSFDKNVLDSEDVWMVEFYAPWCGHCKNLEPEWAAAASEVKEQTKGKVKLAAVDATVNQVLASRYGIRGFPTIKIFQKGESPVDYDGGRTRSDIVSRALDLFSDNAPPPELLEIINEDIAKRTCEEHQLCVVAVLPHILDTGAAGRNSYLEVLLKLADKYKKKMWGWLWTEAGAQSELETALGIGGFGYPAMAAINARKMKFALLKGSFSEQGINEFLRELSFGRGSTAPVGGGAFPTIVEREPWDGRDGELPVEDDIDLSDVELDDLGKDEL
* hit, by the source's call; ? = inconclusive; / = no result given; ! = a repeat was not active.

SMILES | C2C12 statin | Cneo AK release | DENV2 CPE rescue | PDI inh | F508del corr | ERp5 inh
O=C1CCC(=O)N1CCC(c1ccc(F)cc1)c1ccco1 (stereo not drawn) | -5 | -2 | 3 | -9 | 1 | 4
C/C=C/c1ccc2c(c1)O[C@@H](CN(C)C(=O)c1cccc(F)c1)[C@H](C)CN([C@@H](C)CO)S2(=O)=O | -27 | -20 | -6 | / | 0 | 3
C[C@H]1CN([C@@H](C)CO)C(=O)c2cc(NC(=O)Nc3cccc4ccccc34)ccc2O[C@H]1CN(C)Cc1ccc(C(=O)Nc2ccccc2N)cc1 | 202* | 2 | -9 | / | 0 | 3
Cc1noc(C)c1NC(=O)Nc1ccc2c(c1)C(=O)N([C@H](C)CO)C[C@H](C)[C@@H](CN(C)C(=O)NC1CCCCC1)OCCCC[C@H](C)O2 | / | -8 | 16 | / | -1 | -1
C[C@@H]1CN([C@H](C)CO)S(=O)(=O)c2ccc(C#C[C@@H](C)O)cc2O[C@H]1CN(C)C(=O)Cc1ccccn1 | / | -5 | ? | / | 1 | -7
O=C(NCc1ccncn1)[C@@H]1[C@@H](CO)[C@@H]2Cn3c(ccc(-c4cccc(F)c4)c3=O)[C@@H]2N1CC1CC1 | 1 | 1 | 5 | / | -1 | -1
CCCCCCCC(=O)N/N=C/c1ccc(Br)cc1 | 133* | 6 | / | -4 | / | /
COc1cc(OC)cc(C(=O)NCCC(c2ccccc2)c2ccccc2)c1 | 6 | 3 | 45* | -13 | -1 | -1
CCCNC(=O)N(C)C[C@@H]1Oc2ncc(C#Cc3ccncc3)cc2C(=O)N([C@@H](C)CO)C[C@H]1C | -3 | -2 | 7 | / | 0 | 12
C=CCc1ccc(OCCCNCc2ccccc2)c(OC)c1 | 6 | 0 | 43* | 12 | 5 | 3
CC(C)CC1(C)NC(=O)NC1=O (stereo not drawn) | 117* | 5 | / | -5 | / | /
C[C@H]1CN([C@@H](C)CO)S(=O)(=O)c2ccc(C#Cc3ccccn3)cc2O[C@H]1CN(C)Cc1ccccc1 | 50 | 0 | -11 | / | -1 | 2
COc1cccc(S(=O)(=O)Nc2ccc3c(c2)C(=O)N(C)C[C@@H](OC)[C@@H](C)CN(C(=O)Cc2cccnc2)[C@H](C)CO3)c1 | 12 | -1 | 52* | / | 1 | 16
C[C@@H]1CCCCO[C@H](CN(C)Cc2ccc3c(c2)OCO3)[C@@H](C)CN([C@@H](C)CO)C(=O)c2cc(NS(=O)(=O)c3ccccc3)ccc2O1 | / | 1 | -3 | / | 1 | -6
CSc1nsc(SCC(=O)NC2CCCCC2)n1 | 69* | -2 | / | 8 | / | /
C[C@H](CO)N1C[C@H](C)[C@@H](CN(C)Cc2ccc(C(=O)Nc3ccccc3N)cc2)Oc2c(NC(=O)Nc3ccccc3)cccc2C1=O | 35 | 1 | 0 | / | -1 | 4
COC(=O)c1ccc(C)c(NS(=O)(=O)c2ccc(OC)cc2)c1 | -13 | 1 | 1 | 6 | 7 | 4
C[C@@H]1CN([C@@H](C)CO)C(=O)c2cc(NC(=O)CCC(F)(F)F)ccc2O[C@@H]1CN(C)C | -11 | -1 | -5 | / | 3 | -1
CC(=O)N(C)C[C@@H]1Oc2ncc(-c3ccc(F)cc3)cc2C(=O)N([C@H](C)CO)C[C@H]1C | -12 | -3 | 59* | / | 2 | 0
COc1ccc(C2=CC(=O)CC(c3ccc(OC)cc3)C2)cc1 (stereo not drawn) | 4 | -2 | 5 | 4 | 0 | -2
O=C(NCC1CC1)[C@@H]1[C@@H](CO)[C@@H]2Cn3c(ccc(C4=CCCCC4)c3=O)[C@@H]2N1Cc1ccccc1F | 13 | -2 | 4 | / | 1 | -3
Nc1nnnn1/N=C/c1ccccn1 | 83* | -2 | 6 | 2 | 3 | 1
CO[C@H]1CN(C)C(=O)c2cc(NS(=O)(=O)c3ccc(-c4ccccc4)cc3)ccc2OC[C@H](C)NC[C@H]1C | -24 | 2 | -7 | / | -6 | -3
O=C(CSc1nc2ccccc2[nH]1)Nc1ccc2c(c1)OCCO2 | 117* | -7 | / | 2 | / | /
O=C(C1CCOCC1)N1CC[C@@H]2[C@H]1c1cc(-c3cccc(F)c3)ccc1N[C@@H]2CO | -15 | -2 | 88* | / | 5 | 4
SMILES | C2C12 statin | Cneo AK release | DENV2 CPE rescue | PDI inh | F508del corr | ERp5 inh
O=C(NC1Cc2ccccc2C1)[C@H]1[C@H](CO)[C@H]2Cn3c(ccc(C4=CCCCC4)c3=O)[C@@H]1N2 | 12 | -5 | -3 | / | 0 | -6
CS(=O)(=O)N1[C@H](CO)[C@@H](c2ccc(C#CC3CC3)cc2)[C@@H]1C#N | 16 | 1 | 26* | / | -1 | -6
C/C(=N/Nc1nc(-c2ccc(Cl)cc2)cs1)c1cccs1 | 144* | 0 | / | -10 | / | /
COC(=O)[C@H]1CN(C(=O)c2ccccc2)C(=O)N1 | 8 | 2 | 25* | 4 | -2 | -6
Cc1ccc(S(=O)(=O)NCC(=O)OCc2cc(=O)oc3cc(C)ccc23)cc1 | 1 | 0 | -4 | 4 | 0 | -1
COc1cccc(NC(=O)N2C[C@@H](O)COC[C@H]3O[C@H](CC(=O)NC4Cc5ccccc5C4)CC[C@@H]32)c1 | -2 | 3 | 3 | / | -1 | 2
COc1ccc(CNC(=O)c2c(O)c3cccc4c3n(c2=O)CCC4)cc1OC | 79* | -1 | / | -13 | / | /
C[C@@H]1CCCCO[C@@H](CN(C)C(=O)c2ccccc2)[C@@H](C)CN([C@H](C)CO)C(=O)c2cc(NC(=O)CCC(F)(F)F)ccc2O1 | / | -2 | 93* | / | -1 | -2
CCNC(=O)C[C@H]1CC[C@@H]2[C@@H](COc3ccc(NC(=O)Nc4c(C)noc4C)cc3C(=O)N2C)O1 | 4 | -2 | -3 | / | -1 | -5
CCOC(=O)C(C)n1nc(/C=C/c2ccccc2)ccc1=O (stereo not drawn) | 118* | -5 | / | 2 | / | /
C[C@@H]1CCCCO[C@H](CN(C)S(=O)(=O)c2cccs2)[C@@H](C)CN([C@@H](C)CO)C(=O)c2cc(NS(=O)(=O)c3cccs3)ccc2O1 | / | / | 10 | / | -1 | 3
CO[C@H]1CC[C@@H]2CCOc3ccc(C#N)cc3C(=O)N(C)CCCC(=O)N(C)C[C@H]1O2 | 20 | / | / | / | / | /
O=C(Nc1nnc(-c2ccc(Br)cc2)o1)c1ccco1 | -6 | -20 | / | 0 | / | /
FC(F)(F)c1ccccc1CN1CCCc2nc(-c3ccc(Br)cc3)ccc21 | / | / | 42* | / | 3 | -1

Source: PubChem BioAssay (Broad Institute)
